Screening results: PubChem BioAssay, Broad Institute
T cruzi growth-1 – inhibitors of T. cruzi proliferation | T. cruzi beta-gal in NIH3T3, GalScreen luminescence, 90 h | inhibition, % at 8.34 µM | 77,000 tested, 5.9% active | AID 624255;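 active means mean inhibition above about 93%, with at least 55% of replicates each passing it, limit read from the data, passing the limit was not always enough; inconclusive means only one of those two conditions holds; inactive means neither condition holds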
KDM4C inh – blocks human GASC-1 (KDM4C) demethylase activity | Q9H3R0 | GST-KDM4C 2-372, H3K9me3 peptide, LANCE TR-FRET | inhibition, % at 12.5 µM | 96,000 tested, 0.15% active;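 active means mean replicate inhibition above about 25%, with at least 55% of replicates also reaching it, limit read from the data, passing the limit was not always enough; inconclusive means only one of those two conditions met; inactive means neither condition met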
Target sequence (Q9H3R0 2-372 limits assumed): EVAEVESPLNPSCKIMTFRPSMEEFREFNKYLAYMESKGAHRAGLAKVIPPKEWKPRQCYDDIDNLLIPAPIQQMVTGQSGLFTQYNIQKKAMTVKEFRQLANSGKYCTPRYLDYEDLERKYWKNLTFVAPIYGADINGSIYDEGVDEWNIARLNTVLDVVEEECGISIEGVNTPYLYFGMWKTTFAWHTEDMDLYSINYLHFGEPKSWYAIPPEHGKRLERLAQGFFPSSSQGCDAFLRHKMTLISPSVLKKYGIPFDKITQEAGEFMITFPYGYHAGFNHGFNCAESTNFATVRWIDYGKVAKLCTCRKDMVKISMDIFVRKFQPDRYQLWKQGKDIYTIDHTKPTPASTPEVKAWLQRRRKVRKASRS
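reagent = H3K9me3 peptide substrate, Fe(II), 2-oxoglutarate | system = GST-tagged GASC-1 (JMJD2C) catalytic fragment, aa 2-372 | amount = enzyme final amount 10 nM | read-out = Fall in 671/618 emission ratio as inhibition | medium = HEPES buffer, pH 7.5, plus ascorbate | schedule = 30 min reaction, 60 min detection, RT | measured by = LANCE TR-FRET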
IDH1 R132H inh – inhibitors of human IDH1 R132H | O75874 | IDH1 R132H reductase, diaphorase/resazurin fluorescence, 60 min | inhibition, % at 10 µM | 70,000 tested, 0.18% active | AID 624101; in the data active means inhibition above about 34%; inconclusive means no clear call, values can overlap the other calls; inactive means below about 11%;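 further: 0% = DMSO and 100% = no enzyme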
Pf Dd2 inh – blocks growth of Plasmodium falciparum Dd2 parasites | P. falciparum Dd2 growth, SYBR Green, 72 h; stronger effect = lower value | activity change, % at 10 µM | 94,000 tested, 2.3% active; in the data active means activity change below about -80%; inconclusive means no clear call, values can overlap the other calls
T cruzi growth-2 – blocks T. cruzi growth in NIH3T3 host cells | shares compounds with T cruzi growth-1 | T. cruzi beta-gal in NIH3T3, GalScreen luminescence, 90 h | inhibition, % at 8.35 µM | 5,600 tested, 72% active | AID 651739;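 active means mean replicate inhibition above about 95% and at least 55% of replicates individually reaching it, limit read from the data; inconclusive means only one of the two criteria is met; inactive means neither criterion is met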
T cruzi growth-3 – Trypanosoma cruzi proliferation inhibition; shares compounds with T cruzi growth-1; T. cruzi beta-gal in NIH3T3, GalScreen luminescence, 90 h; inhibition, % at 2.09 µM; 5,600 tested, 21% active; AID 651740;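 active means mean inhibition above about 95%, with at least 55% of replicates also reaching it, limit read from the data; inconclusive means meets just one of the two conditions; inactive means meets neither condition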;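 further: plate controls were neutral control median for no effect and positive control median for full effect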
3T3 cytotox – cytotoxicity in mouse NIH/3T3 fibroblasts | 5,600 tested, 14% active | AID 651742 | cytotoxicity (signal decrease), % at 8.35 µM | shares compounds with T cruzi growth-1 | NIH/3T3 viability, CellTiter-Glo ATP luminescence, 90 h;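 active means mean signal decrease across replicates above about 35% based on untreated-well scatter, with enough replicates individually passing, limit read from the data; inconclusive means no rule stated though some were filed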;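 further: 0% = median of neutral control wells and 100% = median of positive control wells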
NIH3T3 tox 2 – NIH/3T3 (mouse) viability loss; shares compounds with T cruzi growth-1; NIH/3T3 viability, CellTiter-Glo ATP luminescence, 90 h; inhibition, % at 24.9 µM; 5,600 tested, 56% active; AID 651744;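 active means mean loss of cell viability signal at or above a set limit, and enough replicates individually reaching it; inconclusive means meets only the mean limit or only the replicate share; inactive means meets neither condition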;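 further: 0% = median of neutral control wells and 100% = median of positive control wells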
* marks the source's active call; other numbers are inactive results; ? = inconclusive; nt = no result given. The list is not random: actives were taken first. Their share in the collection is about 5.9%.

SMILES	T cruzi growth-1	KDM4C inh	IDH1 R132H inh	Pf Dd2 inh	T cruzi growth-2	T cruzi growth-3	3T3 cytotox	NIH3T3 tox 2
O=C(Nc1ccccc1F)N1CC(=O)N2[C@H](CO)[C@H](c3ccc(-c4ccccc4)cc3)[C@@H]2C1	nt	-1	nt	-6	nt	nt	nt	nt
COc1ccc2c3c([nH]c2c1)[C@@H](CO)N(Cc1nccs1)CC31CN(C(=O)C2CCCCC2)C1	nt	nt	nt	-3	nt	nt	nt	nt
C[C@H]1CN([C@@H](C)CO)C(=O)c2cc(NS(=O)(=O)c3ccc(Cl)cc3)ccc2O[C@@H]1CN(C)Cc1ccc(Oc2ccccc2)cc1	?	0	0	6	108*	37	29	105*
COc1cccc(S(=O)(=O)N[C@H]2CC[C@@H](CCNC(=O)Cc3ccncc3)O[C@@H]2CO)c1	15	0	0	2	nt	nt	nt	nt
Cc1noc(C)c1S(=O)(=O)Nc1ccc2c(c1)CC(=O)N([C@@H](C)CO)C[C@@H](C)[C@H](CN(C)Cc1ccc(Cl)c(Cl)c1)O2	-44	-1	1	-23	nt	nt	nt	nt
C[C@@H]1CCCCO[C@H](CN(C)S(=O)(=O)c2ccccc2)[C@@H](C)CN([C@@H](C)CO)C(=O)c2cc(NC(=O)Nc3ccc(C(F)(F)F)cc3)ccc2O1	103*	-1	-1	-82*	106*	109*	42*	70*
CC(C)C#Cc1ccc([C@@H]2[C@H]3CN(S(=O)(=O)Cc4ccccc4)CCCCN3[C@H]2CO)cc1	101*	0	nt	-24	98*	89	18	106*
COc1cc2c(cc1NC(=O)C(C)Oc1cccc(Cl)c1)oc1ccccc12 (stereo not given)	nt	nt	0	nt	nt	nt	nt	nt
O=C(CN1CCN(S(=O)(=O)c2ccc3ccccc3c2)CC1)Nc1cc(Cl)ccc1Cl	nt	nt	1	nt	nt	nt	nt	nt
CC(Nc1nc2ccccc2n1C)c1cc(Cl)ccc1O (stereo not given)	nt	nt	0	nt	nt	nt	nt	nt
C[C@H]1CN([C@@H](C)CO)C(=O)c2cccc(NC(=O)c3nc4ccccc4s3)c2O[C@H]1CN(C)Cc1ccc(C(F)(F)F)cc1	?	-4	0	?	110*	65	34	96*
Cc1cccc(S(=O)(=O)N2CCCCN3[C@H](CO)[C@H](c4ccc(-c5ccncc5)cc4)[C@H]3C2)c1	110*	-1	nt	-62	107*	73	-11	37*
C[C@@H]1CN([C@H](C)CO)S(=O)(=O)c2ccc(-c3ccncc3)cc2O[C@H]1CN(C)Cc1ccccn1	112*	-2	nt	-31	94	?	?	58*
C[C@H](CO)N1C[C@H](C)[C@H](CN(C)S(=O)(=O)c2ccccc2)OCCCC[C@H](C)Oc2ccc(NS(=O)(=O)c3ccc(Cl)cc3)cc2C1=O	118*	-3	nt	-33	104*	88	-18	-5
Cc1ccc(S(=O)(=O)Nc2ccc3c(c2)C(=O)N([C@@H](C)CO)C[C@@H](C)[C@H](CN(C)Cc2ccc4c(c2)OCO4)OCCCC[C@H](C)O3)cc1	72	-1	nt	-67	nt	nt	nt	nt
CC(C)C#Cc1ccc([C@@H]2[C@@H](C#N)N(C(=O)c3ccccn3)[C@H]2CO)cc1	95	-1	nt	-39	nt	nt	nt	nt
Cc1cccc(NC(c2ccccc2[N+](=O)[O-])c2ccc3ccc(C)nc3c2O)n1 (stereo not given)	nt	nt	0	nt	nt	nt	nt	nt
COc1ccc(CN(C)C[C@H]2OCCCC[C@H](C)Oc3ccc(NC(=O)Nc4cccc5ccccc45)cc3C(=O)N([C@@H](C)CO)C[C@H]2C)cc1	?	-4	2	?	106*	92	25	?
COc1ccc(C(=O)N(Cc2nc(-c3ccccc3)no2)C(C)C)cc1OC	nt	nt	0	nt	nt	nt	nt	nt
Cc1ccc(S(=O)(=O)N(C)C[C@H]2OCCCC[C@@H](C)Oc3ccc(NC(=O)Nc4ccc(C(F)(F)F)cc4)cc3C(=O)N([C@@H](C)CO)C[C@H]2C)cc1	nt	0	nt	-54	nt	nt	nt	nt
C[C@@H]1CN([C@@H](C)CO)C(=O)Cc2cc(NS(=O)(=O)c3ccc(F)cc3)ccc2O[C@H]1CN(C)Cc1ccccc1	114*	2	1	-30	111*	52	32	?
COc1cccc(C#Cc2ccc([C@@H]3[C@H](C#N)N(C(=O)C4CC4)[C@H]3CO)cc2)c1	?	-2	nt	-40	94	112*	8	25*
CS(=O)(=O)N1N=C(c2cccc(NS(=O)(=O)c3ccccc3)c2)CC1c1ccco1 (stereo not given)	nt	nt	-1	nt	nt	nt	nt	nt
COc1ccc(C#Cc2ccc3c(c2)[C@@H]2[C@@H](CCN2C(=O)c2ccccc2F)[C@H](CO)N3)cc1	100*	0	nt	-33	93	19	-15	9
COc1ccccc1S(=O)(=O)N(C)C[C@@H]1Oc2cc(/C=C/c3ccccc3)ccc2S(=O)(=O)N([C@H](C)CO)C[C@H]1C	124*	2	0	?	105*	103*	63*	71*
SMILES	T cruzi growth-1	KDM4C inh	IDH1 R132H inh	Pf Dd2 inh	T cruzi growth-2	T cruzi growth-3	3T3 cytotox	NIH3T3 tox 2
C[C@H]1CN([C@@H](C)CO)S(=O)(=O)c2ccc(-c3ccncc3)cc2O[C@@H]1CN(C)Cc1cncnc1	108*	-1	0	0	103*	94	-2	17
CCCNC(=O)N(C)C[C@@H]1Oc2cc(C#Cc3cccc(F)c3)ccc2S(=O)(=O)N([C@H](C)CO)C[C@@H]1C	116*	0	0	-37	111*	61	15	47*
C[C@@H]1CN([C@@H](C)CO)S(=O)(=O)c2ccc(C#CCN(C)C)cc2O[C@H]1CN(C)Cc1ccccc1F	116*	0	-4	-74	?	85	51*	105*
CCS(=O)(=O)Nc1ccc2c(c1)C(=O)N(C)C[C@@H](OC)[C@H](C)CN(Cc1ccccn1)[C@@H](C)CO2	99*	2	0	40	-25	-32	-6	4
C[C@@H]1CCCCO[C@@H](CN(C)S(=O)(=O)c2ccc(F)cc2)[C@H](C)CN([C@H](C)CO)C(=O)c2cc(NC(=O)Nc3ccc(F)cc3)ccc2O1	100*	-1	nt	-82*	104*	91	12	-5
COc1ccc(NC(=O)Nc2ccc3c(c2)C(=O)N([C@@H](C)CO)C[C@H](C)[C@@H](CN(C)S(=O)(=O)c2ccc(C)cc2)OCCCC[C@@H](C)O3)cc1	97*	0	0	-83*	111*	52	-18	8
